Assay results from ChEMBL document CHEMBL1212911, “Identification of potent and selective amidobipyridyl inhibitors of protein kinase D” (J Med Chem, 2010).

Target: Calcium/calmodulin-dependent protein kinase type II subunit beta (Homo sapiens) (UniProt Q13554)
Experiment: Inhibition of human CaMK2beta
Settings: concentration not given here
In short: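 Selectivity screen run externally (Invitrogen SelectScreen). Percent inhibition measured at 1 μM compound, mean of 2 measurements.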

Calcium/calmodulin-dependent protein kinase type II subunit beta (Homo sapiens), sequence (Q13554 whole entry): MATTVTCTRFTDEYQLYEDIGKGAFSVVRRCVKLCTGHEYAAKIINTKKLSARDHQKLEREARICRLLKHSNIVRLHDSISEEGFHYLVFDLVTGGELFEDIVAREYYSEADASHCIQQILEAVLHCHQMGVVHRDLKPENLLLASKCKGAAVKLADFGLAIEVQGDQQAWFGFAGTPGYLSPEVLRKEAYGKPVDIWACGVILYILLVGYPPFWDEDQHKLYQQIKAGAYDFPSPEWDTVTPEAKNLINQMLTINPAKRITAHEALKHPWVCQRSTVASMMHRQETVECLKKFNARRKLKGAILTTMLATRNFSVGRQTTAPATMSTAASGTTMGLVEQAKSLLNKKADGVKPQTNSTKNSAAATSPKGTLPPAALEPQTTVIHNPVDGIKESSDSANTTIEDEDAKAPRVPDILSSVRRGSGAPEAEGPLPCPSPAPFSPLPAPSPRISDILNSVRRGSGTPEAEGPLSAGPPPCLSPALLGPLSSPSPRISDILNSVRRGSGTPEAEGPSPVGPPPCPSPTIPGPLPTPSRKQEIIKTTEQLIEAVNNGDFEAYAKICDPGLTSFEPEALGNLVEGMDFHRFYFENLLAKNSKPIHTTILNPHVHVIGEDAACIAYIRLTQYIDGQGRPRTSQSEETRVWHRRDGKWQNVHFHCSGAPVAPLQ

inhibition: 3%
Compound: NC(=O)c1cc(-c2ccnc(NC3CCCCC3)c2)nc(N2CCNCC2)c1
